# A selection: hits, their analogues and other compounds. The true share with any hit is near 1.7%.
# Scp1 inh – Scp-1 phosphatase inhibitors, primary screen, biochemical, colorimetric, uHTS | 340,000 tested, 0.88% active | Recombinant Scp1, phosphopeptide, malachite green phosphate absorbance | inhibition, % at 20 µM | Carboxy-terminal domain RNA polymerase II polypeptide A small phosphatase 1 (Homo …;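 active means inhibition above about 50% at 20 µM, limit read from the data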
# Target sequence (Q9GZU7 76-261 limits assumed): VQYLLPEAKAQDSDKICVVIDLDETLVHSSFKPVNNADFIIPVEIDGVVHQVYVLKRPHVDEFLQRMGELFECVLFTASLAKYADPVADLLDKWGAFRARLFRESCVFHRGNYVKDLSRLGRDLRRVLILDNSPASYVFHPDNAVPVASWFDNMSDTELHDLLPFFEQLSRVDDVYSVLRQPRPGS
#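 assay system = SCP-1 phosphatase catalytic domain, residues 76-261 | buffer or medium = 50 mM Tris acetate pH 5.5, 0.005% Tween-20, 10 mM MgCl2 | incubation = enzyme reaction 45 min at room temperature, colour 5 min, stabilisation 30 min | signal = Phosphate-binding colour reagent, absorbance read at 630 nm | measure = % inhibition at 20 µM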
# LMPTP inh – LMPTP phosphatase inhibitors, primary screen, biochemical, fluorescence intensity, uHTS | Low molecular weight phosphotyrosine protein phosphatase (Homo sapiens), P24666 | recombinant LMPTP-A, OMFP fluorogenic substrate | inhibition, % at 20 µM | 360,000 tested, 0.22% active | AID 651560, 2012;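 active means compounds that cut the enzyme signal by at least half of the control window in the single-dose screen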
# Target sequence (P24666 whole entry, looked up): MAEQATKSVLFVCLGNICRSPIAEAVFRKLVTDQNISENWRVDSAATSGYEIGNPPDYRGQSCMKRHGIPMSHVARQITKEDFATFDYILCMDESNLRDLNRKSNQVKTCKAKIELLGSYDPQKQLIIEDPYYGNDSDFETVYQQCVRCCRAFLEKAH
#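 Buffer or medium: Bis-Tris pH 6.0, DTT, detergent; Assay system: LMPTP-A enzyme; Quantity: 0.625 nM enzyme; Detection: endpoint fluorescence intensity; Times: 50 min dark incubation at room temperature; Controls: substrate-only low control, DMSO enzyme-plus-substrate high control; Doses: single 20 µM dose; Read-out: percent inhibition versus substrate-only and uninhibited controls; Reagent: 400 µM OMFP.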
# DNMT1 block – human DNMT1 methyltransferase inhibitors, primary screen, biochemical, molecular beacon, fluorescence, HinP1I cleavage, uHTS. DNA (cytosine-5)-methyltransferase 1 (Homo sapiens), P26358. inhibition (reported as % activation of signal), % at 10 µM. 360,000 tested, 0.83% active. AID 588458, 2011; in the data active means inhibition above about 50%
# SUMO1-SIM PPI – modulators of SUMO1 protein-protein interactions, primary screen, biochemical, uHTS. inhibition, % at 20 µM. SUMO1 binding to a labelled peptide, TR-FRET, 1 h. 360,000 tested, 0.33% active. AID 602429, 2012. Small ubiquitin-related modifier 1 (Homo sapiens), P63165; in the data active means inhibition above about 37%
# Target sequence (P63165 whole entry, looked up): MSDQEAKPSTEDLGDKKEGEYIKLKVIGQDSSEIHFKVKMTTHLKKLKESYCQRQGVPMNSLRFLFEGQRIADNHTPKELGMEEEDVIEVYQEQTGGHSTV
# STEP block – STEP phosphatase inhibitors, primary screen, biochemical, fluorescence intensity, uHTS. Tyrosine-protein phosphatase non-receptor type 5 (Homo sapiens), P54829. recombinant STEP, OMFP fluorogenic substrate. inhibition, % at 20 µM. 360,000 tested, 0.25% active;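 active means inhibition at 20 µM, scaled per plate between control wells, above about 37%, limit read from the data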
#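 Material: STEP (striatal-enriched tyrosine phosphatase) enzyme, cell-free; Compound dosing: 20 µM single dose in 1% DMSO; Technique: fluorescence read at 480 nm ex / 540 nm em; Times: reaction 20 min, ambient temperature; Medium: 50 mM Bis-Tris pH 6.0 with 2.5 mM DTT and 0.005% Tween 20; Also added: OMFP at 25 µM.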
# Numbers stand for hits; – = inactive; · = no result given; + = active, no number; ! = a repeat was not active.
SMILES,Scp1 inh,LMPTP inh,DNMT1 block,SUMO1-SIM PPI,STEP block
Cc1ccc2c(c1)C1CN(C)CCC1N2S(=O)(=O)c1ccccc1F (centres undefined),–,–,–,–,–
CCCCCCCCCCCCCCCC[n+]1cccc(C(=O)N(CC)CC)c1,–,–,–,38.1!,–
CN(Cc1cccc(Cl)c1Cl)CC(O)COc1ccccc1 (centres undefined),–,–,–,–,–
NS(=O)(=O)c1ccc(N=Nc2c[nH]c(=O)c(O)c2)cc1,70,–,–,–,–
CC1(C)CC(=O)C=C(c2ccc(COC(=O)Cc3ccccc3)cc2)C1=O,·,–,–,–,–
O=C(NN1C(=O)CSC1=S)C(=O)NN1C(=O)CSC1=S,55,–,58,40,–
CC(C)c1ccc(NC(=O)C2(C)Cc3c(-c4cccc(C(N)=O)c4)ccnc3O2)cc1 (centres undefined),·,–,–,–,–
O=C1C=C(N2CCCCC2)c2ccccc2C1=O,–,–,88.8,66.0,–
CCC1SC2=NC(C)=C(C(=O)OCC(C)C)C(/C=C/c3ccccc3OC)N2C1=O (centres undefined),–,–,–,–,–
COc1ccccc1N(CC(=O)N(C)Cc1ccccc1)S(=O)(=O)c1cccs1,–,–,–,–,–
Nc1ccc(Br)c2c1C(=O)c1ccccc1C2=O,–,·,·,·,·
O=C(O)c1ccc(-c2ccc(/C=N/Nc3ccc([N+](=O)[O-])cc3)o2)cc1,85,–,–,–,–
O=S(=O)(NCC(O)COCc1ccco1)c1cccs1 (centres undefined),65,–,–,–,–
CCCCn1c(NC(=O)c2ccc(Br)o2)c(S(=O)(=O)c2ccccc2)c2nc3ccccc3nc21,–,–,–,46.7,–
Cn1c(=O)c(N)c2c3c(c(Br)ccc31)C(=O)c1ccccc1-2,–,–,155.0,–,–
CC(C)(C)c1ccc(S(=O)(=O)N2CCN(C(=O)C3CCC3)CC2)cc1,–,–,–,–,–
Cc1ccn2c(Cc3ccccc3)c(-c3ccc(F)cc3)nc2c1,·,–,–,–,–
O=C(COC(=O)c1ccc(Br)o1)Nc1nc2c(F)c(F)c(F)cc2s1,–,60,–,–,–
CCCCCCCCCCCCCCCC[n+]1ccc(C(N)=O)cc1,–,–,–,52.4,–
N#CC(C#N)=C1C=C2C=C(N3CCOCC3)CCC2CC1 (centres undefined),–,–,+,–,–
COCCNc1nc(NCc2ccc(C(C)C)cc2)c2sccc2n1,·,51,–,–,–
Cc1ccc(S(=O)(=O)Cc2ccc(C(=O)N3CCCCCC3)o2)cc1,–,–,–,–,–
Cc1cc(C)c(Nc2cc(S(=O)(=O)O)c(N)c3c2C(=O)c2ccccc2C3=O)c(C)c1,–,–,80,74,–
C=CCn1c(COc2ccc(F)cc2)nnc1SC(C)C(=O)NCC1CCCO1 (centres undefined),–,–,–,–,–
CCOC(=O)c1cocc1C(=O)O,–,–,–,–,–
SMILES,Scp1 inh,LMPTP inh,DNMT1 block,SUMO1-SIM PPI,STEP block
O=C(Nc1ccc(N2CCCCC2)cc1)c1ccccc1,–,–,–,–,–
C[C@@H](NC(=O)/C(C#N)=C/c1ccc(O)c(O)c1)c1ccccc1,–,–,–,–,–
COc1cc(NC(=S)NCCC(c2ccccc2)c2ccccc2)cc(OC)c1,–,–,–,–,–
CC(=O)N1CCC(N(CCN2CCOCC2)C(=S)Nc2ccc(C)cc2C)CC1,–,–,–,–,–
Cc1ccc(Nc2nc(C)cc(C)n2)c(Br)c1,–,–,–,–,–
CCN1C(=O)/C(=C/C=C2/Sc3ccc4ccccc4c3N2CCO)SC1=S,–,–,–,41,–
CC(=O)OCC(=O)Nc1ccc([N+](=O)[O-])cc1Cl,–,–,–,–,–
COc1ccc([C@H]2C(C#N)=C([S-])N[C@](C)(O)[C@@H]2[n+]2ccccc2)cc1,–,49.1,–,–,–
